This is an account of results in ChEMBL document CHEMBL3286381 (J Med Chem, 2014).

Structures are written as SMILES.

Holding throughout (assay type): ADME, cell-based
Common to all, as to details: cos-7, 1 h

Data set [1] deals with T1, Ectonucleotide pyrophosphatase/phosphodiesterase family member 3 (Homo sapiens, UniProt O14638).
T1 sequence (O14638 whole entry): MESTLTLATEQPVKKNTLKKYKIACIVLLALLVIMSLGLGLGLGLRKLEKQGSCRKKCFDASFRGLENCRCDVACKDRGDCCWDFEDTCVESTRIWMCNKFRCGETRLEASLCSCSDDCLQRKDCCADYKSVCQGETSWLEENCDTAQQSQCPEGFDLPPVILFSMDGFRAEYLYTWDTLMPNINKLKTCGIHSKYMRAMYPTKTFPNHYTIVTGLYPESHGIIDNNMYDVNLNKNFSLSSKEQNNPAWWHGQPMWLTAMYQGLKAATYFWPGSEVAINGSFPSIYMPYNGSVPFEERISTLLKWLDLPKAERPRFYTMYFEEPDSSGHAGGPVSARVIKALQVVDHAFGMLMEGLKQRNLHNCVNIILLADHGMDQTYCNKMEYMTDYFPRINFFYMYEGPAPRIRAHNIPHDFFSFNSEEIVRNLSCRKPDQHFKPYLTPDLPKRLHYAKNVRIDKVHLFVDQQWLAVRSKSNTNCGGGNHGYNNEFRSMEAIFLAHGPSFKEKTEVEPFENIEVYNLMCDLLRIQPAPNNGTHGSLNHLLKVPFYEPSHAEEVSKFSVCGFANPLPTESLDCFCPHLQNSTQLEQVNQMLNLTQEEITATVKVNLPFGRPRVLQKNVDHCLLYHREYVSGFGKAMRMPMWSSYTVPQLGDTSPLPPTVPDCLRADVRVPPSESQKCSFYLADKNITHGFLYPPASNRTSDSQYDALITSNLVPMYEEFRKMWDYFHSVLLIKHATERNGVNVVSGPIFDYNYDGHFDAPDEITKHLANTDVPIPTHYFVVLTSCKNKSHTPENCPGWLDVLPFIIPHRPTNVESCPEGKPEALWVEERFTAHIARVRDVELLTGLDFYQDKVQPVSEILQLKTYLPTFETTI
As to the kind of experiment: Drug metabolism assessed as human NPP3-mediated compound hydrolysis expressed in African green monkey COS7 cells at 100 uM after 1 hr by HPLC analysis.

Data set [2] deals with T2, Ectonucleoside triphosphate diphosphohydrolase 3 (Homo sapiens, UniProt O75355).
T2 sequence (O75355 whole entry): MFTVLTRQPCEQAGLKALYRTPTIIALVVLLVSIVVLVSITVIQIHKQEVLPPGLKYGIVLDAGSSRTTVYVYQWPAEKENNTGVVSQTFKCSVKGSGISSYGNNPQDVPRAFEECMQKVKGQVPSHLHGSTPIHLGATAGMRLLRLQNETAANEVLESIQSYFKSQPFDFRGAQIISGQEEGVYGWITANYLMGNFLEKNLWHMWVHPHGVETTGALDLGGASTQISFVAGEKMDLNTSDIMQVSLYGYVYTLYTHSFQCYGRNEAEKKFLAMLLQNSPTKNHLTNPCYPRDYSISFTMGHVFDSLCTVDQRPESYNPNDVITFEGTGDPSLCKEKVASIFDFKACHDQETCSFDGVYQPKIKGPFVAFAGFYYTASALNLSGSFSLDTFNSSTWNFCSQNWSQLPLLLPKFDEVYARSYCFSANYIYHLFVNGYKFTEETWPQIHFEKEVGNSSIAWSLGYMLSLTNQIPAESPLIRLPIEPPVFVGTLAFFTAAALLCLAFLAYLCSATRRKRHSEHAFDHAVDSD
As to the kind of experiment: Drug metabolism assessed as human NTPDase-3-mediated compound hydrolysis expressed in African green monkey COS7 cells at 100 uM after 1 hr by HPLC analysis. The gist of the method: (§1)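 Protein extracts are from COS-7 cells transiently transfected with human NTPDase1, 2, 3 or 8. The incubation uses Tris–Ringer buffer pH 7.3 at 37 °C with 3 min extract preincubation. Analogue is added alone at 100 μM final. […] Three experiments in triplicate.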

For data set [3], the target named is T3, Ectonucleoside triphosphate diphosphohydrolase 2 (Homo sapiens, UniProt Q9Y5L3).
T3 sequence (Q9Y5L3 whole entry): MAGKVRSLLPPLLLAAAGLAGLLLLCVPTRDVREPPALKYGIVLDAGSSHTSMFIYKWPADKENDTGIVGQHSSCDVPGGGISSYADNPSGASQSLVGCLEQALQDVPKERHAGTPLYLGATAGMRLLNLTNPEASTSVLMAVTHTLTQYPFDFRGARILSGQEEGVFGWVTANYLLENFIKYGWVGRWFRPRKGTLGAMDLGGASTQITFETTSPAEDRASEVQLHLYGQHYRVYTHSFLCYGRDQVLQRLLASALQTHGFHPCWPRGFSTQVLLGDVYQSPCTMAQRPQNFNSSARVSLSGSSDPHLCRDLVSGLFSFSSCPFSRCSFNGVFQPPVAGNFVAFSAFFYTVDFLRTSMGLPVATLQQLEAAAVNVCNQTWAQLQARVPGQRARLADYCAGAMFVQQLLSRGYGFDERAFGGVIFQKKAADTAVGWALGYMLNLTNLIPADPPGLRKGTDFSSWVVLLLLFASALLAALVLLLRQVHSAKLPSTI
As to the kind of experiment: Drug metabolism assessed as human NTPDase-2-mediated compound hydrolysis expressed in African green monkey COS7 cells at 100 uM after 1 hr by HPLC analysis. The gist of the method:
as §1

For data set [4], the target named is T4, Ectonucleotide pyrophosphatase/phosphodiesterase family member 1 (Homo sapiens, UniProt P22413).
T4 sequence (P22413 whole entry): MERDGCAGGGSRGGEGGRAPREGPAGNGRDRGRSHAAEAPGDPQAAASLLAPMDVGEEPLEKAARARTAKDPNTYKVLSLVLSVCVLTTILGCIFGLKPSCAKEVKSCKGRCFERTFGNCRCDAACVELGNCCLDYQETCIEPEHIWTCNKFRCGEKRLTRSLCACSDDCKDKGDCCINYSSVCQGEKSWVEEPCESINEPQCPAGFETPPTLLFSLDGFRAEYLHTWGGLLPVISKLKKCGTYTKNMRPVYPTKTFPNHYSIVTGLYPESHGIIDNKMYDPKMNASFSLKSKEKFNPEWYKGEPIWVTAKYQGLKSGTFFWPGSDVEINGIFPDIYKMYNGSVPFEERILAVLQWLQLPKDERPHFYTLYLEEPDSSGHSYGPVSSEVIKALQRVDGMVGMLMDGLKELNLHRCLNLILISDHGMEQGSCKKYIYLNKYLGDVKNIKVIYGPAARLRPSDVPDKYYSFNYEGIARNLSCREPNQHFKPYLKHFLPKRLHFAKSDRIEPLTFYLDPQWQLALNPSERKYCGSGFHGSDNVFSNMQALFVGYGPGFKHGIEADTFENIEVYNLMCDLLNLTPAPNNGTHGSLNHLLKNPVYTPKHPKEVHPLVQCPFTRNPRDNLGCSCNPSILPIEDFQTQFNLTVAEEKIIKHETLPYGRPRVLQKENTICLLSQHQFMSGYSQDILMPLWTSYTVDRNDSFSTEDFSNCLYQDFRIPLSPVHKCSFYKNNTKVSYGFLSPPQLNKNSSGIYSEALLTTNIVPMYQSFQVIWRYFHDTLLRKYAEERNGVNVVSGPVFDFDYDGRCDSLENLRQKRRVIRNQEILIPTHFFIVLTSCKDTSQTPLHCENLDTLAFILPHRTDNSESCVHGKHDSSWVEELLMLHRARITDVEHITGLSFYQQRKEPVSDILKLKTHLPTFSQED
As to the kind of experiment: Drug metabolism assessed as human NPP1-mediated compound hydrolysis expressed in African green monkey COS7 cells at 100 uM after 1 hr by HPLC analysis.

The target of data set [5] is T5, Ectonucleoside triphosphate diphosphohydrolase 1 (Homo sapiens, UniProt P49961).
T5 sequence (P49961 whole entry): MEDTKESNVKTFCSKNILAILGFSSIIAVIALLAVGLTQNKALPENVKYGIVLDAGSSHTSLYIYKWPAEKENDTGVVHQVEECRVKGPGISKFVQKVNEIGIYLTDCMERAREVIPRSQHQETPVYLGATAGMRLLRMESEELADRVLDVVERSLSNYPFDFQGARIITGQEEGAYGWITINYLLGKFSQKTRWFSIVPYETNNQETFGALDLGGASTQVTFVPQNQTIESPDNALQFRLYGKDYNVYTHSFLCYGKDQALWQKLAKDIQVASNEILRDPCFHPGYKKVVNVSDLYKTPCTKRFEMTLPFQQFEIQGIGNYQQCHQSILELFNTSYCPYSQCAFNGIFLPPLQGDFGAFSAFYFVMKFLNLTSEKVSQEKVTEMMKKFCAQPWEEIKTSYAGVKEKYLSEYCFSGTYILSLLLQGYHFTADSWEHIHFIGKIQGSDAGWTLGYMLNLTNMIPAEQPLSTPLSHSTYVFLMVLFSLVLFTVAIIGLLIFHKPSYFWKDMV
As to the kind of experiment: Drug metabolism assessed as human NTPDase-1-mediated compound hydrolysis expressed in African green monkey COS7 cells at 100 uM after 1 hr by HPLC analysis. The gist of the method:
as §1

As for `Nc1ncnc2c1ncn2[C@@H]1O[C@H](COP(=O)(O)OP(=O)(O)OP(=O)(O)O)[C@@H](O)[C@H]1O` [ADENOSINE TRIPHOSPHATE], the Drug metabolism in data set [1] worked out at 54 nmol/min/mg; in data set [2], 240 nmol/min/mg; in data set [3], 1051 nmol/min/mg; in data set [4], 67 nmol/min/mg; in data set [5] it was 807 nmol/min/mg.
